Source: PubChem
Hits are enriched below; roughly 0.31% of the tested compounds scored in any of these assays.
Rad51 HR inh: blocks human Rad51 in homologous recombination; hRad51 DNA strand exchange, fluorescence dequenching; AID 1385; hit rate 0.085% among 200,000; inhibition, % at 10 µM; Q06609;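 active = inhibition above 40% at the single screening dose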
Target sequence (Q06609 whole entry, looked up): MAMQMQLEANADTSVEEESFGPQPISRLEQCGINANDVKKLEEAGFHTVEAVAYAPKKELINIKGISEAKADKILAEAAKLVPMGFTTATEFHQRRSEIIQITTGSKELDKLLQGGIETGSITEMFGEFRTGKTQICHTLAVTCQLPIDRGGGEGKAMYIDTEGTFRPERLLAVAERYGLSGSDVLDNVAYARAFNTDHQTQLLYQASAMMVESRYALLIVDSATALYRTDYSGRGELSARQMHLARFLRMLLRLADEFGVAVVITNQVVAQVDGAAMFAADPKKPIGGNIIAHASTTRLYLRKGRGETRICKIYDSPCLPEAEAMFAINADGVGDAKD
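Material: hRad51 filaments on single-stranded DNA; Reagent: Donor/quencher-labelled 47-bp dsDNA substrate; Compound: 10 µM final, single point; Schedule: 37 °C 15-min filament assembly, 30-min compound preincubation, 15-min exchange; Technique: FRET fluorescence, excitation 485 nm, emission 520 nm; Benchmarks: control wells and blank wells on each plate.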
S1P3 antagonist: S1P3 (human) receptor antagonism | CHO S1P3 NFAT-BLA reporter, FRET fluorescence, antagonist mode | inhibition, % at 4.98 µM | hit rate 0.27% among 170,000;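 active = inhibition above the plate cutoff, the mean inhibition of test wells on that plate plus 3 SD, cut at about 28% in these data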;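 note: cells challenged with S1P at its EC80 of 0.8 µM; blue over green emission ratio from cleaved BLA substrate after 4 h stimulation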
Biofilm kill mix: mixture kills Candida albicans biofilm cells | C. albicans biofilm persisters + clotrimazole, fluorescence viability; primary screen in compound mixtures of four per well | inhibition, % at 7.6 µM | hit rate 0.02% among 120,000 | AID 1242;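 active = inhibition above 30.3% in the primary screen of four-compound pools, then above 30% when the compound was retested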;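 note: compounds exposed to preformed 24 h biofilms for 48 h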
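Test system: C. albicans CAF4-2 wild-type biofilms; buffer or medium: RPMI/MOPS medium, pH 7.0; schedule: 24 h biofilm formation, then 48 h compound exposure, 37 °C; detection: Alamar Blue fluorescence; measure: percent inhibition of biofilm viability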
Numbers stand for hits; - = inactive; . = no result shown.

SMILES	Rad51 HR inh	S1P3 antagonist	Biofilm kill mix
CCn1c(N)c(C(=O)NCc2cccnc2)sc1=S	-	54	.
COc1ccc(CNC(=O)COC(=O)CCC2CCCCC2)cc1	-	-	-
CCCCCCCCNc1ncnc2ccccc12	-	.	.
Cc1ccc(/C(C#N)=C\c2cn(C)c3ccccc23)cc1	62	-	.
COc1ccc(CCN(C(=O)c2ccccc2)C2=CC3CCC(C2)N3C)cc1OC (stereo unspecified)	-	85	.
CCN1CCN(c2ncnc3c2cnn3-c2ccc(Cl)cc2)CC1	-	-	-
COc1ccc(N2C(=O)C(F)(F)C2c2ccc(C)cc2)cc1OC (stereo unspecified)	-	-	-
O=C(CCC1CCCCC1)NCc1ccc(F)cc1	-	-	-
O=C(Nc1sc2c(c1C(=O)O)CCC2)c1cccs1	.	-	.
O=C(O)c1ccccc1-c1ccccc1C(=O)Nc1cccc(-c2nc3ccccc3o2)c1	-	-	-
Cc1ccc(C2CC(C(F)(F)F)n3nc(C(=O)Nc4c(C)n(C)n(-c5ccccc5)c4=O)cc3N2)cc1 (stereo unspecified)	.	-	-
CN1C2C=C(N(CCc3c[nH]c4ccccc34)C(=O)c3ccc(Cl)cc3)CC1CC2 (stereo unspecified)	-	.	.
COc1cccc(C(=O)c2ncc(C(F)(F)F)cc2Cl)c1	-	-	-
Cc1ccc(S(=O)(=O)N2CCCOC2CNC(=O)C(=O)NCc2cccs2)cc1 (stereo unspecified)	-	-	-
Cc1cccc(NC(=S)NC(C)C(c2ccccc2)N2CCN(C)CC2)c1C (stereo unspecified)	.	-	-
O=C(Nc1ccc(-c2nc3ccccc3o2)cc1)c1ccc2c(c1)OCO2	87	-	.
CCOc1ccc(OCC)c(NC(=O)C2CCCN(c3ncccn3)C2)c1 (stereo unspecified)	.	-	.
CC12CCC(=O)N1C(C(=O)OCC(=O)Nc1ccc(Cl)c(Cl)c1)CS2 (stereo unspecified)	-	-	-
Cc1cc(/C=N/n2cnnc2)c(C)n1-c1ccc(OCc2ccccc2F)cc1	-	67.8	.
CCOC(=O)c1c(C)nc(C)c(C(=O)OCC)c1-c1ccco1	-	-	-
CC(C)(C)c1cc(NC(=O)c2cccc(S(=O)(=O)N3CCOCC3)c2)no1	-	-	-
C(#Cc1ccccc1)C[N+]1(CC#Cc2ccccc2)CCCC1	-	-	-
O=C(Nc1nc(-c2ccccc2)cs1)C1CCCCN1S(=O)(=O)c1ccccc1 (stereo unspecified)	-	98	.
C=CCc1cccc(CNc2nc3ccccc3n2CCC)c1O	-	77	.
COC(=O)CCC(=O)OC1(C)C(=O)C2=CN(C3CC3)C(c3ccc(OC)cc3)=CC2=C(Br)C1=O (stereo unspecified)	52	.	.
SMILES	Rad51 HR inh	S1P3 antagonist	Biofilm kill mix
O=C(OCC(=O)N1c2ccccc2Sc2ccccc21)c1ccc[n+]([O-])c1	-	-	-
C=CCn1c(O)c(N=Nc2nc3ccccc3c(=O)n2-c2ccccc2)c2ccccc21	-	-	-
NC(=S)Nc1cccc2[nH]ccc12	-	-	-
O=C(Cc1cccs1)Nc1ccccn1	.	-	.
COc1ccc2[nH]c3c(C)c4ccncc4c(C)c3c2c1	47	-	-
Cc1ccc(C2/C(=C(\O)c3ccc4c(c3)OCCO4)C(=O)C(=O)N2CCCN(C)C)o1 (stereo unspecified)	94	.	.
CCc1c(C(=O)Nc2cc(C)ccc2OC)[nH]c(C)c1C(C)=O	-	58	.
CC(C)N(C(C)C)S(=O)(=O)c1ccc(NN)nc1	43	-	-
O=C(c1ccccc1Sc1ccc([N+](=O)[O-])cc1Cl)N1CCOCC1	45	-	-
COCCNC(=O)c1ccc2c(c1)S(=O)(=O)c1ccccc1C2=O	-	.	.
Cc1cccc2cc(-c3ccccc3)c(-c3ccccc3)c[n+]12	-	-	-
O=C(Cc1ccc(Br)c2ccccc12)N/N=C/c1ccccn1	-	-	-
O=C(Nc1ccccc1)c1ccccc1CCc1ccccc1	-	.	.
CN(C)CCCN1C(=O)c2cccc3c(Br)ccc(c23)C1=O	-	-	-
O=C(Nc1cccc2ccccc12)c1ccccc1NS(=O)(=O)c1cccc2cccnc12	-	-	-
O=C(Nc1nc(-c2ccccc2)cs1)C1CCCCN1S(=O)(=O)c1ccc(Cl)cc1 (stereo unspecified)	-	.	.
COc1cc(NC(=O)CSc2nnc3c(C)cc4c(C)ccc(C)c4n23)c(C(=O)O)cc1OC	-	-	-
O=[N+]([O-])c1cccc(-c2noc(-c3ccco3)n2)c1	-	-	-
COc1ccc(C(=O)C2CCN(C(=S)Nc3ccc(F)cc3)CC2)cc1	-	-	-
